Values after ≈ are worked out from the molar mass of the structure shown.
Legend:
Type in all cases: functional
Haemophilus influenzae [1] = test: In vitro minimum inhibitory concentration for antibacterial activity against Haemophilus influenzae ATCC 33533 (ampicillin-resistant strain that produces beta-lactamase)
Summary of the method: (§1)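 Agar dilution MIC determined by the Japan Society of Chemotherapy standard method for aerobic bacteria.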

Staphylococcus aureus [2] = test: In vitro minimum inhibitory concentration for antibacterial activity against erythromycin-susceptible strain Staphylococcus aureus […]
Summary of the method: (§2)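 MIC by agar dilution following the Japan Society of Chemotherapy standard method for aerobic bacteria. S. aureus 209P-JC and S. pneumoniae IID553 are erythromycin-susceptible strains.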

Streptococcus pneumoniae [3] = test: In vitro minimum inhibitory concentration for antibacterial activity against Streptococcus pneumoniae 211 (MLSb-resistant strain encoded by the erm(B) gene); summary of the method: as §1
Staphylococcus aureus [4] = test: In vitro minimum inhibitory concentration for antibacterial activity against Staphylococcus aureus B1 (inducibly MLSb-resistant strain encoded by the erm(C) gene); summary of the method: as §1
Staphylococcus aureus [5] = test: In vitro minimum inhibitory concentration for antibacterial activity against Staphylococcus aureus SR138 (constitutively MLSb-resistant strain encoded by the erm(A) gene); summary of the method: as §1
Streptococcus pneumoniae [6] = test: In vitro minimum inhibitory concentration for antibacterial activity against erythromycin-susceptible strain Streptococcus pneumoniae IID553; summary of the method: as §2
Streptococcus pneumoniae [7] = test: In vitro minimum inhibitory concentration for antibacterial activity against Streptococcus pneumoniae 210 (efflux-resistant strain encoded by the mef(A) gene); summary of the method: as §1
Haemophilus influenzae [8] = test: In vitro minimum inhibitory concentration for antibacterial activity against Haemophilus influenzae ATCC 43095 (ampicillin-susceptible strain that does not produce beta-lactamase); summary of the method: as §1

| SMILES | MIC (Haemophilus influenzae [1]) [µg/mL] | MIC (Staphylococcus aureus [2]) [µg/mL] | MIC (Streptococcus pneumoniae [3]) [µg/mL] | MIC (Staphylococcus aureus [4]) [µg/mL] | MIC (Staphylococcus aureus [5]) [µg/mL] | MIC (Streptococcus pneumoniae [6]) [µg/mL] | MIC (Streptococcus pneumoniae [7]) [µg/mL] | MIC (Haemophilus influenzae [8]) [µg/mL] |
| --- | --- | --- | --- | --- | --- | --- | --- | --- |
| CC[C@H]1OC(=O)[C@H](C)[C@@H](OC(=O)Cc2ccccc2)[C@H](C)[C@@H](O[C@@H]2O[C@H](C)C[C@H](N(C)C)[C@H]2O)[C@@](C)(OC)C[C@@H](C)C(=O)[C@H](C)[C@@H](O)[C@]1(C)O | 100 (≈ 141 µM) | 1.56 (≈ 2.2 µM) | > 100 | 6.25 (≈ 8.83 µM) | > 100 | 0.78 (≈ 1.1 µM) | 0.78 (≈ 1.1 µM) | 100 (≈ 141 µM) |
| CC[C@H]1OC(=O)[C@H](C)[C@@H](OC(=O)Cc2ccccn2)[C@H](C)[C@@H](OC2O[C@H](C)C[C@H](N(C)C)[C@H]2O)[C@@](C)(OC)C[C@@H](C)C(=O)[C@H](C)[C@@H](O)[C@]1(C)O (stereo partly drawn) | 25 (≈ 35.3 µM) | 1.56 (≈ 2.2 µM) | > 100 | 1.56 (≈ 2.2 µM) | > 100 | 0.39 (≈ 0.55 µM) | 0.39 (≈ 0.55 µM) | 50 (≈ 70.5 µM) |
| CC[C@H]1OC(=O)[C@H](C)[C@@H](OC(=O)Cc2cccnc2)[C@H](C)[C@@H](OC2O[C@H](C)C[C@H](N(C)C)[C@H]2O)[C@@](C)(OC)C[C@@H](C)C2=NCCN3C(=O)O[C@@]1(C)[C@H]3[C@H]2C (stereo partly drawn) | 3.13 (≈ 4.12 µM) | 0.2 (≈ 0.264 µM) | > 100 | 0.39 (≈ 0.514 µM) | > 100 | 0.05 (≈ 0.0659 µM) | 0.2 (≈ 0.264 µM) | 6.25 (≈ 8.24 µM) |
| CC[C@H]1OC(=O)[C@H](C)[C@@H](OC(=O)Cc2ccncc2)[C@H](C)[C@@H](OC2O[C@H](C)C[C@H](N(C)C)[C@H]2O)[C@@](C)(OC)C[C@@H](C)C(=O)[C@H](C)[C@@H](O)[C@]1(C)O (stereo partly drawn) | 50 (≈ 70.5 µM) | 0.78 (≈ 1.1 µM) | > 100 | 1.56 (≈ 2.2 µM) | > 100 | 0.39 (≈ 0.55 µM) | 0.39 (≈ 0.55 µM) | 50 (≈ 70.5 µM) |
| CC[C@H]1OC(=O)[C@H](C)[C@@H](OC(=O)Cc2cccnc2)[C@H](C)[C@@H](OC2O[C@H](C)C[C@H](N(C)C)[C@H]2O)[C@@](C)(O)C[C@@H](C)[C@H](O)[C@H](C)[C@@H](O)[C@]1(C)O (stereo partly drawn) | 12.5 (≈ 17.9 µM) | 3.13 (≈ 4.49 µM) | > 100 | 6.25 (≈ 8.97 µM) | > 100 | 0.78 (≈ 1.12 µM) | 0.78 (≈ 1.12 µM) | 12.5 (≈ 17.9 µM) |
| CC[C@H]1OC(=O)[C@H](C)[C@@H](OC(=O)Cc2ccccn2)[C@H](C)[C@@H](OC2O[C@H](C)C[C@H](N(C)C)[C@H]2O)[C@@]2(C)C[C@@H](C)[C@H](OC(=O)O2)[C@H](C)[C@H]2OC(=O)O[C@@]21C (stereo partly drawn) | 6.25 (≈ 8.35 µM) | 0.2 (≈ 0.267 µM) | 100 (≈ 134 µM) | 0.78 (≈ 1.04 µM) | > 100 | 0.05 (≈ 0.0668 µM) | 0.2 (≈ 0.267 µM) | 6.25 (≈ 8.35 µM) |
| CC[C@H]1OC(=O)[C@H](C)[C@@H](O)[C@H](C)[C@@H](OC2O[C@H](C)C[C@H](N(C)C)[C@H]2O)[C@@]2(C)C[C@@H](C)[C@H](OC(=O)O2)[C@H](C)[C@H]2OC(=O)O[C@@]21C (stereo partly drawn) | 100 (≈ 159 µM) | 12.5 (≈ 19.8 µM) | > 100 | > 100 | > 100 | 0.78 (≈ 1.24 µM) | 1.56 (≈ 2.48 µM) | 50 (≈ 79.4 µM) |
| CC[C@H]1OC(=O)[C@H](C)[C@@H](OC(=O)Cc2cccnc2)[C@H](C)[C@@H](OC2O[C@H](C)C[C@H](N(C)C)[C@H]2O)[C@@](C)(O)C[C@@H](C)/C(=N\O)[C@H](C)[C@@H](O)[C@]1(C)O (stereo partly drawn) | 12.5 (≈ 17.6 µM) | 1.56 (≈ 2.2 µM) | > 100 | 1.56 (≈ 2.2 µM) | > 100 | 0.39 (≈ 0.549 µM) | 0.78 (≈ 1.1 µM) | 12.5 (≈ 17.6 µM) |
| CC[C@H]1OC(=O)[C@H](C)[C@@H](OC(=O)c2cccc(OC)c2)[C@H](C)[C@@H](OC2O[C@H](C)C[C@H](N(C)C)[C@H]2O)[C@@](C)(OC)C[C@@H](C)C(=O)[C@H](C)[C@@H](O)[C@]1(C)O (stereo partly drawn) | 100 (≈ 138 µM) | 25 (≈ 34.5 µM) | > 100 | 50 (≈ 69.1 µM) | > 100 | 1.56 (≈ 2.15 µM) | 1.56 (≈ 2.15 µM) | > 100 |
| CC[C@H]1OC(=O)[C@H](C)[C@@H](OC(=O)Cc2cccnc2)[C@H](C)[C@@H](OC2O[C@H](C)C[C@H](N(C)C)[C@H]2O)[C@@](C)(O)C[C@@H](C)C(=O)[C@H](C)[C@H]2OC(=O)O[C@@]21C (stereo partly drawn) | 3.13 (≈ 4.34 µM) | 0.2 (≈ 0.277 µM) | > 100 | 0.39 (≈ 0.541 µM) | > 100 | 0.05 (≈ 0.0694 µM) | 0.2 (≈ 0.277 µM) | 3.13 (≈ 4.34 µM) |
| CC[C@H]1OC(=O)[C@H](C)[C@@H](OC(=O)Cc2ccc(OC)cc2)[C@H](C)[C@@H](OC2O[C@H](C)C[C@H](N(C)C)[C@H]2O)[C@@](C)(OC)C[C@@H](C)C(=O)[C@H](C)[C@@H](O)[C@]1(C)O (stereo partly drawn) | 50 (≈ 67.8 µM) | 1.56 (≈ 2.11 µM) | > 100 | 12.5 (≈ 16.9 µM) | > 100 | 0.78 (≈ 1.06 µM) | 0.78 (≈ 1.06 µM) | 100 (≈ 136 µM) |
